Results: ChEMBL document CHEMBL4265991

Legend:
[1] = compound: O=S1(=O)C=C(Sc2nnc(-c3ccccc3)o2)c2ccccc21; experiment: Inhibition of recombinant Cryptococcus neoformans His-tagged IMPDH expressed in Escherichia coli BL21 (DE3) at 0.3 uM assessed as Kcat for substrate using IMP as fixed substrate at 500 uM and NAD as second substrate with varying concentrations of 31.25 to 1300 uM (reference value: 1.5 /s)
[2] = compound: O=S1(=O)C=C(Sc2nnc(-c3ccccc3)o2)c2ccccc21; experiment: (§1) Inhibition of recombinant Cryptococcus neoformans His-tagged IMPDH expressed in Escherichia coli BL21 (DE3) at 2.5 uM assessed as Vmax for substrate using NAD as fixed substrate at 700 uM and IMP as second substrate with varying concentrations of 25 to 800 uM (reference value: 1.5 microM/min)
Procedure, shortened: (§2)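 Recombinant C. neoformans IMPDH, 100 nM final, reaction started by adding enzyme. NADH production monitored at 340 nm. Inhibitor series ran from 20 to 0.31 µM; MPA tested at 312 to 39 nM. Km and Vmax fitted to the Michaelis–Menten equation; inhibition type taken from shifts in Km and Vmax.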

[3] = compound: COc1ccccc1-c1nnc(SC2=CS(=O)(=O)c3ccccc32)o1; experiment: as §1
Procedure, shortened: as §2

[4] = compound: O=S1(=O)C=C(Sc2nnc(-c3ccccc3)o2)c2ccccc21; experiment: (§3) Inhibition of recombinant Cryptococcus neoformans His-tagged IMPDH expressed in Escherichia coli BL21 (DE3) at 10 uM assessed as Kcat for substrate using NAD as fixed substrate at 700 uM and IMP as second substrate with varying concentrations of 25 to 800 uM (reference value: 21.5 /s)
Procedure, shortened: as §2

[5] = compound: COc1ccccc1-c1nnc(SC2=CS(=O)(=O)c3ccccc32)o1; experiment: as §3
Procedure, shortened: as §2

[6] = substrate: COc1c(C)c2c(c(O)c1C/C=C(\C)CCC(=O)O)C(=O)OC2; conditions: Cryptococcus neoformans; 0.039 uM
[7] = compound: O=S1(=O)C=C(Sc2nnc(-c3ccccc3)o2)c2ccccc21; experiment: (§4) Inhibition of recombinant Cryptococcus neoformans His-tagged IMPDH expressed in Escherichia coli BL21 (DE3) at 0.3 uM assessed as Km for substrate using IMP as fixed substrate at 500 uM and NAD as second substrate with varying concentrations of 31.25 to 1300 uM (reference value: 257.5 +/- 23 microM)
Procedure, shortened: as §2

[8] = compound: COc1ccccc1-c1nnc(SC2=CS(=O)(=O)c3ccccc32)o1; experiment: as §4
Procedure, shortened: as §2

[9] = compound: O=S1(=O)C=C(Sc2nnc(-c3ccccc3)o2)c2ccccc21; experiment: (§5) Inhibition of recombinant Cryptococcus neoformans His-tagged IMPDH expressed in Escherichia coli BL21 (DE3) at 10 uM assessed as Kcat for substrate using IMP as fixed substrate at 500 uM and NAD as second substrate with varying concentrations of 31.25 to 1300 uM (reference value: 21.5 /s)
Procedure, shortened: as §2

[10] = compound: COc1ccccc1-c1nnc(SC2=CS(=O)(=O)c3ccccc32)o1; experiment: as §5
Procedure, shortened: as §2

[11] = substrate: COc1c(C)c2c(c(O)c1C/C=C(\C)CCC(=O)O)C(=O)OC2; conditions: Cryptococcus neoformans; 0.078 uM
[12] = compound: O=S1(=O)C=C(Sc2nnc(-c3ccccc3)o2)c2ccccc21; experiment: (§6) Inhibition of recombinant Cryptococcus neoformans His-tagged IMPDH expressed in Escherichia coli BL21 (DE3) at 2.5 uM assessed as Km for substrate using IMP as fixed substrate at 500 uM and NAD as second substrate with varying concentrations of 31.25 to 1300 uM (reference value: 257.5 +/- 23 microM)
Procedure, shortened: as §2

[13] = compound: COc1ccccc1-c1nnc(SC2=CS(=O)(=O)c3ccccc32)o1; experiment: as §6
Procedure, shortened: as §2

[14] = substrate: COc1c(C)c2c(c(O)c1C/C=C(\C)CCC(=O)O)C(=O)OC2; conditions: Cryptococcus neoformans; 0.039 uM; remark: listed apart in the source
[15] = substrate: COc1c(C)c2c(c(O)c1C/C=C(\C)CCC(=O)O)C(=O)OC2; conditions: Cryptococcus neoformans; 0.078 uM; remark: listed apart in the source
[16] = substrate: COc1c(C)c2c(c(O)c1C/C=C(\C)CCC(=O)O)C(=O)OC2; conditions: Cryptococcus neoformans; 0.156 uM
[17] = substrate: COc1c(C)c2c(c(O)c1C/C=C(\C)CCC(=O)O)C(=O)OC2; conditions: Cryptococcus neoformans; 0.156 uM; remark: listed apart in the source
[18] = substrate: COc1c(C)c2c(c(O)c1C/C=C(\C)CCC(=O)O)C(=O)OC2; conditions: Cryptococcus neoformans; 0.156 uM; remark: listed apart in the source
[19] = compound: O=S1(=O)C=C(Sc2nnc(-c3ccccc3)o2)c2ccccc21; experiment: (§7) Inhibition of recombinant Cryptococcus neoformans His-tagged IMPDH expressed in Escherichia coli BL21 (DE3) at 0.3 uM assessed as Vmax for substrate using NAD as fixed substrate at 700 uM and IMP as second substrate with varying concentrations of 25 to 800 uM (reference value: 1.5 microM/min)
Procedure, shortened: as §2

[20] = compound: COc1ccccc1-c1nnc(SC2=CS(=O)(=O)c3ccccc32)o1; experiment: as §7
Procedure, shortened: as §2

[21] = compound: O=S1(=O)C=C(Sc2nnc(-c3ccccc3)o2)c2ccccc21; experiment: (§8) Inhibition of recombinant Cryptococcus neoformans His-tagged IMPDH expressed in Escherichia coli BL21 (DE3) at 0.3 uM assessed as Kcat for substrate using NAD as fixed substrate at 700 uM and IMP as second substrate with varying concentrations of 25 to 800 uM (reference value: 21.5 /s)
Procedure, shortened: as §2

[22] = compound: COc1ccccc1-c1nnc(SC2=CS(=O)(=O)c3ccccc32)o1; experiment: as §8
Procedure, shortened: as §2

[23] = substrate: COc1c(C)c2c(c(O)c1C/C=C(\C)CCC(=O)O)C(=O)OC2; conditions: Cryptococcus neoformans; 0.078 uM; remark: listed apart in the source
[24] = compound: COc1ccccc1-c1nnc(SC2=CS(=O)(=O)c3ccccc32)o1; experiment: Inhibition of recombinant Cryptococcus neoformans His-tagged IMPDH expressed in Escherichia coli BL21 (DE3) at 0.3 uM assessed as Kcat for substrate using IMP as fixed substrate at 500 uM and NAD as second substrate with varying concentrations of 31.25 to 1300 uM (reference value: 21.5 /s)
Procedure, shortened: as §2

[25] = substrate: COc1c(C)c2c(c(O)c1C/C=C(\C)CCC(=O)O)C(=O)OC2; conditions: Cryptococcus neoformans; 0.078 uM; remark: listed apart in the source
[26] = substrate: COc1c(C)c2c(c(O)c1C/C=C(\C)CCC(=O)O)C(=O)OC2; conditions: Cryptococcus neoformans; 0.156 uM; remark: listed apart in the source
[27] = compound: O=S1(=O)C=C(Sc2nnc(-c3ccccc3)o2)c2ccccc21; experiment: Inhibition of recombinant Cryptococcus neoformans His-tagged IMPDH expressed in Escherichia coli BL21 (DE3) at 0.3 uM assessed as Km for substrate using NAD as fixed substrate at 700 uM and IMP as second substrate with varying concentrations of 25 to 800 uM (reference value: 257.5 +/- 23 microM)
Procedure, shortened: as §2

B1: Inosine-5'-monophosphate dehydrogenase (Cryptococcus neoformans var. neoformans serotype D (strain JEC21 /ATCC MYA-565) (Filobasidiella neoformans)), Q5KP44 (protein)
chain: MADTNPNAPPRSDSLLNPADALKYLEEYPRGDGLSLQELMDSRKNGGLTYNDFLVLPGHISFPASDVSLQSRATKNIVLNTPFLSSPMDTVTEDRMAIALALHGGLGIIHHNCSAEEQAAMVRRVKKYENGFITDPLCLGPDATVGDVLEIKAKFGFCGVPITETGAPNSKLLGIVTGRDVQFQDAETPIKSVMTTEVVTGSSPITLEKANSLLRETKKGKLPIVDSNGHLVSLVARSDLLKNQNYPYASKVPESKQLYCGAAIGTRPGDKDRLKLLAEAGLDVVVLDSSQGDSVYQIEFIKWIKQTYPKIEIIAGNVVTREQAAQLIAAGADGLRIGMGSGSICITQEVMAVGRPQGTAVYAVAEFASRFGIPCIADGGIGNIGHIAKALALGASAVMMGGLLAGTTESPGEYFYHEGKRVKVYRGMGSIEAMEHTQRGSASGKRSILNLDNAATARYFSEADAVKVAQGVSGDVADKGSINKFVPYLFTGLQHSFQDAGVKSVSELHSCARSGSLRFELRTASAQLEGGVHGLNSYTKRLFA
B1 was tested, and the kcat [1] was 1.5 s⁻¹, the Vmax [2] was 0.9 µM/min and the Vmax [3] was 1 µM/min. For the same protein, the kcat [4] was 0.6 s⁻¹, the kcat [5] was 0.7 s⁻¹ and the Vmax [6] was 1.1 µM/min. The Km [7] was 307 µM, the Km [8] was 278 µM and the kcat [9] was 1 s⁻¹. The kcat [10] was 1 s⁻¹, the Vmax [11] was 0.6 µM/min and the Km [12] was 336 µM. It also gave a Km [13] of 358 µM, a kcat [14] of 1.1 s⁻¹ and a Vmax [15] of 0.6 µM/min. The Km [16] was 32 µM, the Km [17] was 37 µM and the kcat [18] was 0.25 s⁻¹. It also gave a Vmax [19] of 1.1 µM/min, a Vmax [20] of 1.4 µM/min and a kcat [21] of 1.1 s⁻¹. It also gave a kcat [22] of 1.4 s⁻¹, a kcat [23] of 0.6 s⁻¹ and a kcat [24] of 1.5 s⁻¹. It also gave a kcat [25] of 0.6 s⁻¹, a Vmax [26] of 0.26 µM/min and a Km [27] of 92.5 µM.
